Experimental data reported in PMC3051377 (British Journal of Pharmacology, 2011).
Where two headings read alike, the source gives them in different places. Values belong to the compound of their own block, whether it stands above or below them.

Columns and labels:
[1] = system: Gs/olf G-proteins; experiment: Kinetics of 500 nM [3H]GDP binding to Gs/olf G-proteins; design: species or system Chinese hamster; settings: Control
[2] = system: G-proteins in GDP-less membranes of CHO-M2 cells; experiment: Kinetics of [35S]GTPγS binding to GDP-less membranes; design: species or system Chinese hamster
Outline: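 GDP-less CHO-M2 membranes, 30°C. Association of 1 nM [³⁵S]GTPγS was measured after 20 min pre-incubation with buffer or 100 µM agonist, ±50 µM GDP. For dissociation, membranes were preloaded 90 min with 1 nM [³⁵S]GTPγS ±50 µM GDP, then chased with 1 µM GTPγS alone or with agonist. Filtration on glass-fibre filters, scintillation counting. Three experiments in quadruplicate; exponential association/dissociation fits.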

[3] = system: G-proteins in GDP-less membranes of CHO-M2 cells; experiment: Kinetics of [3H]GDP binding to GDP-less membranes; design: species or system Chinese hamster; settings: 500 nM [3H]GDP, no ligand
Outline: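 GDP-less CHO-M2 membranes, 30°C. Association of 500 nM [³H]GDP was measured after 20 min pre-incubation with buffer, 10 or 100 µM agonist, or 0.1 µM antagonist. For dissociation, membranes were prelabelled with 500 nM [³H]GDP for 180 min, then chased with 50 µM GDP alone or with ligand. Slow and fast rate constants came from biphasic fits.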

[4] = molecular target: T1, M2 receptor-G-protein complex (Homo sapiens, UniProt P08172); format: binding
T1 sequence (P08172 1-466): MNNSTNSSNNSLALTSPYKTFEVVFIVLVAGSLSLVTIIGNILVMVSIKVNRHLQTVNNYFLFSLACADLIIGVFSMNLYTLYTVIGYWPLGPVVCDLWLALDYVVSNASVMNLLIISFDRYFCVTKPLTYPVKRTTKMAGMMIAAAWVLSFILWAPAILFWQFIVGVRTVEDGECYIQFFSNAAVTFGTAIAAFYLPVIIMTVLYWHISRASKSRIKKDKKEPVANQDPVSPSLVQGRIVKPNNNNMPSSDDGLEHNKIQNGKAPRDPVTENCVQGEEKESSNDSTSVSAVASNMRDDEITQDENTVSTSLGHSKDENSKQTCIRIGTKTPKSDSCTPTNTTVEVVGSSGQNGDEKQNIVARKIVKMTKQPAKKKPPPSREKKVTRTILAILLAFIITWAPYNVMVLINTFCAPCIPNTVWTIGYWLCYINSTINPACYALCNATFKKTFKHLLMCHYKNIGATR

[5] = system: Gi/o G-proteins; experiment: Kinetics of 500 nM [3H]GDP binding to Gi/o G-proteins; design: species or system Chinese hamster
[6] = molecular target: T1, M2 receptor-G-protein complex; format: binding; remark: listed apart in the source
[7] = system: G-proteins in GDP-less membranes of CHO-M2 cells; experiment: Equilibrium [3H]GDP binding to GDP-less membranes; design: species or system Chinese hamster
Outline: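 GDP-less membranes from CHO-M2 cells were made by treatment with 1 M ammonium sulphate for 3 h at 4°C, then renatured 1 h in 20% glycerol. Incubation was 5 h at 30°C in 100 mM NaCl, 20 mM Na-HEPES, 10 mM MgCl₂ (pH 7.4) with 1 mM DTT. Assays were homologous competition at 1 or 5 µM [³H]GDP, plus saturation. Non-specific binding was taken with 50 µM GDP. Three experiments, quadruplicate; Hill-equation fits.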

[8] = molecular target: T2, Gq/11 G-proteins (Homo sapiens, UniProt P08172); experiment: [35S]GTPγS binding to Gq/11 G-proteins; format: biochemical, Chinese hamster; settings: Gq/11, text
T2 sequence (P08172 1-466): T1 sequence (P08172 1-466)

[9] = molecular target: T3, Gs/olf G-proteins (Homo sapiens, UniProt P08172); experiment: biochemical; format: binding, Chinese hamster
T3 sequence (P08172 1-466): T1 sequence (P08172 1-466)

[10] = molecular target: T4, human M2 muscarinic receptor (Homo sapiens, UniProt P08172); experiment: Competition of agonists with 1 nM [3H]NMS binding
T4 sequence (P08172 1-466): T1 sequence (P08172 1-466)

[11] = molecular target: T5, Gi/o G-proteins (Homo sapiens, UniProt P08172); experiment: biochemical; format: biochemical, Chinese hamster
T5 sequence (P08172 1-466): T1 sequence (P08172 1-466)

[12] = molecular target: T5, Gi/o G-proteins; experiment: biochemical; format: binding, Chinese hamster
[13] = molecular target: T4, human M2 muscarinic receptor; experiment: Agonist-stimulated [35S]GTPγS binding to membranes from M2 CHO cells; format: biochemical
[14] = molecular target: T2, Gq/11 G-proteins; format: binding, Chinese hamster; settings: Gq/11, 10 µM [3H]GDP
[15] = molecular target: T3, Gs/olf G-proteins; experiment: biochemical; format: biochemical, Chinese hamster
[16] = 1 nM [35S]GTPγS, GDP-less membranes, no GDP, no ligand

Beq [1]: 0.81 ± 0.04 fmol·µg^−1 protein
koff [1]: 0.00112 ± 0.00012 s⁻¹
equilibrium dissociation constant for [3H]GDP (pKA) ([4]; Eqn 7, all four agonists, mean ± SD, n=12): 5.51 ± 0.05
Beq1 ([5]; Control): 2.1 ± 0.2 fmol·µg^−1 protein
Beq2 ([5]; Control): 1.1 ± 0.1 fmol·µg^−1 protein
f2 ([5]; Control): 37 ± 5%
koff1 ([5]; Control): 0.00583 ± 0.0005 s⁻¹
koff2 ([5]; Control): 0.000667 ± 6.7e-05 s⁻¹
Beq, mono-exponential fit ([5]; control conditions (absence of carbachol), n=3): 2.8 ± 0.3 fmol·µg·prot^−1
factor of cooperativity α between [3H]NMS and GDP ([6]; GDP-less membranes): 1
effect of GDP on [3H]NMS binding ([6]; absence of agonist): no effect
Structure (SMILES): Nc1nc2c(ncn2[C@@H]2O[C@H](COP(=O)(O)OP(=O)(O)O)[C@@H](O)[C@H]2O)c(=O)[nH]1 [GDP, guanosine diphosphate]
Beq of [35S]GTPγS ([2]; GDP-less membranes, 50 µM GDP): 1.21 ± 0.12 fmol·µg^−1protein
decrease of equilibrium binding of [35S]GTPγS ([2]; addition of 50 µM GDP): 4.7 fold
effect on rate of dissociation of [35S]GTPγS ([2]; addition of 50 µM GDP): did not change
slowing of rate of association of [35S]GTPγS ([2]; addition of 50 µM GDP): 3.2 fold
koff fast [3]: 0.00122 s⁻¹
sites with koff slow [3]: 40%
IC50 ([7]; read-out: IC50, homologous competition, 1 µM [3H]GDP): 4480 nM
IC50 ([7]; read-out: IC50, homologous competition, 5 µM [3H]GDP): 8550 nM
Kd ([7]; read-out: KD for [3H]GDP from homologous competition): 3490 nM
Kd ([7]; read-out: KD, saturation binding, 0.3 to 10 µM [3H]GDP): 3470 ± 30 nM

Structure (SMILES): O=C1CCCN1CC#CCN1CCCC1 [Oxotremorine]
stimulation of [35S]GTPγS binding [8]: no stimulation
Kd [9]: 10.7 nM
pα ([9]; Gs/olf, cooperativity between agonist and [3H]GDP binding): −0.78 ± 0.08
flow[%] ([10]; Control (crude membranes), fraction of receptors in low-affinity state): 66 ± 8%
flow[%] ([10]; GDP-less membranes): 13 ± 4 %
change of high-affinity KI in GDP-less membranes vs control ([10]; GDP-less vs control membranes): not changed
Ki ([10]; pKi high, Control (crude membranes)): 11.7 nM
Ki ([10]; pKi high, GDP-less membranes): 11.2 nM
Ki ([10]; pKi, +1 µM GTPγS, monophasic): 550 nM
Ki ([10]; pKi, +50 µM GDP, monophasic): 417 nM
EC50 [11]: 933 nM
EMAX ([11]; Gi/o): 2.72 ± 0.05 fold increase over basal binding
Kd [12]: 11.7 nM
pα ([12]; Gi/o, cooperativity between agonist and [3H]GDP binding): −2.1 ± 0.2
factor of cooperativity α between binding of [3H]GDP and agonist (pα) ([4]; 10 µM [3H]GDP, GDP-less membranes, n=3): −1.8 ± 0.1
EC50 [13]: 1020 nM
maximal increase of [35S]GTPγS binding (Emax) [13]: 2.8 fold increase
EMAX [fold over basal] ([13]; 500 pM [35S]GTPγS, 50 µM GDP): 2.78 ± 0.06 fold over basal
nH ([13]; Hill coefficient, Eqn 2): 0.92 ± 0.03
effect on [3H]GDP equilibrium binding [14]: no effect
EC50 [15]: 7410 nM
EMAX ([15]; Gs/olf): 1.53 ± 0.01 fold increase over basal binding
reduction of agonist affinity by GDP (factor of cooperativity β) ([6]; Eqn 8, GDP-less membranes, 1 nM [3H]NMS): 60 fold

Structure (SMILES): Nc1nc2c(ncn2[C@@H]2O[C@H](COP(=O)(O)OP(=O)(O)OP(O)(O)=S)[C@@H](O)[C@H]2O)c(=O)[nH]1 [GTPγS, guanosine-5′-γ−thiotriphosphate]
Beq [2, 16]: 5.66 ± 0.22 fmol·µg^−1protein
koff [2, 16]: 9e-05 ± 3.61e-06 s⁻¹
